Laboratory results as given in ChEMBL document CHEMBL1121885, “Inhibition of inosinic acid dehydrogenase by 8-substituted purine nucleotides” (J Med Chem, 1981).
pKi: −log10 of the molar value.

biological target: T1, Inosine-5'-monophosphate dehydrogenase (Escherichia coli K-12, UniProt P0ADG7); assay: Inhibition of inosine monophosphate dehydrogenase in Escherichia coli
T1 sequence (P0ADG7 whole entry): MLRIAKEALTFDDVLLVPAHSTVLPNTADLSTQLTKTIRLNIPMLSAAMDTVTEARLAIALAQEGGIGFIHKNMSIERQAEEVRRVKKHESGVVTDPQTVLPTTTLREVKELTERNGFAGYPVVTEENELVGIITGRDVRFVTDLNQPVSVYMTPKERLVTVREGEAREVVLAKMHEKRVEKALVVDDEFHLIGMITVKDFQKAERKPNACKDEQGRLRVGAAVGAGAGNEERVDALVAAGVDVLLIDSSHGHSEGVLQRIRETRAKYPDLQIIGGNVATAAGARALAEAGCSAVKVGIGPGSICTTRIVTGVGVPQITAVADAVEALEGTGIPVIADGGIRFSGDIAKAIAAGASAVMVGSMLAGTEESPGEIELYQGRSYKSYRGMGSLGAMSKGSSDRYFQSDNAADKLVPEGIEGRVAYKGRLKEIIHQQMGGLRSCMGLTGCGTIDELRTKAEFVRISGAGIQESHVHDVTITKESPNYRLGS
Procedure, shortened: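 E. coli B IMP-DH (0-40% ammonium sulfate fraction of frozen paste, redissolved in 0.05 M Tris pH 8.5). Enzyme-started, 25 °C, NADH rise at 360 nm; Ki from weighted fit to linear competitive equation.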

Row | Structure (SMILES) | pKi
1 | COc1ccc(CSc2nc3c(N)ncnc3n2C2O[C@H](COP(=O)(O)O)[C@@H](O)[C@H]2O)cc1 (some centres not stated) | 4.08
2 | O=[N+]([O-])c1ccc(CCSc2nc3c(O)ncnc3n2C2O[C@H](COP(=O)(O)O)[C@@H](O)[C@H]2O)cc1 (some centres not stated) | 4.27
3 | CCCCCSc1nc2c(N)ncnc2n1C1O[C@H](COP(=O)(O)O)[C@@H](O)[C@H]1O (some centres not stated) | 4.08
4 | Nc1ncnc2c1nc(NCc1ccccc1)n2C1O[C@H](COP(=O)(O)O)[C@@H](O)[C@H]1O (some centres not stated) | 3.56
5 | Nc1ncnc2c1nc(S)n2C1O[C@H](COP(=O)(O)O)[C@@H](O)[C@H]1O (some centres not stated) | 4.01
6 | O=c1[nH]cnc2c1nc(SCc1ccccc1)n2C1O[C@H](COP(=O)(O)O)[C@@H](O)[C@H]1O (some centres not stated) | 4.34
7 | Nc1ncnc2c1nc(SCc1ccc(C(=O)O)cc1)n2C1O[C@H](COP(=O)(O)O)[C@@H](O)[C@H]1O (some centres not stated) | 3.71
8 | Nc1ncnc2c1nc(SCc1ccc([N+](=O)[O-])cc1Cl)n2C1O[C@H](COP(=O)(O)O)[C@@H](O)[C@H]1O (some centres not stated) | 4.77
9 | Nc1ncnc2c1nc(SCCc1ccccc1)n2C1O[C@H](COP(=O)(O)O)[C@@H](O)[C@H]1O (some centres not stated) | 4.04
10 | COc1ccc(CSc2nc3c(=O)[nH]cnc3n2C2O[C@H](COP(=O)(O)O)[C@@H](O)[C@H]2O)cc1 (some centres not stated) | 4.39
11 | Nc1ncnc2c1nc(Sc1ccc(Cl)cc1)n2C1O[C@H](COP(=O)(O)O)[C@@H](O)[C@H]1O (some centres not stated) | 4.15
12 | N#Cc1ccc(CSc2nc3c(O)ncnc3n2C2O[C@H](COP(=O)(O)O)[C@@H](O)[C@H]2O)cc1 (some centres not stated) | 4.72
13 | O=c1[nH]cnc2c1nc(Br)n2C1O[C@H](COP(=O)(O)O)[C@@H](O)[C@H]1O (some centres not stated) | 3.57
14 | Nc1ncnc2c1nc(SCc1cc([N+](=O)[O-])cc([N+](=O)[O-])c1)n2C1O[C@H](COP(=O)(O)O)[C@@H](O)[C@H]1O (some centres not stated) | 4.68
15 | Nc1ncnc2c1ncn2[C@@H]1O[C@H](COP(=O)(O)O)[C@@H](O)[C@H]1O [ADENOSINE PHOSPHATE] | 3.35
16 | O=c1[nH]cnc2c1nc(Sc1cccc(C(F)(F)F)c1)n2C1O[C@H](COP(=O)(O)O)[C@@H](O)[C@H]1O (some centres not stated) | 3.98

Row | Structure (SMILES) | pKi
17 | N#Cc1ccc(CSc2nc3c(N)ncnc3n2C2O[C@H](COP(=O)(O)O)[C@@H](O)[C@H]2O)cc1 (some centres not stated) | 4.24
18 | Nc1ncnc2c1nc(Br)n2[C@@H]1O[C@H](COP(=O)(O)O)[C@@H](O)[C@H]1O | 3.79
19 | O=P(O)(O)OC[C@H]1OC(n2c(NCc3ccccc3)nc3c(O)ncnc32)[C@H](O)[C@@H]1O (some centres not stated) | 3.63
20 | Nc1ncnc2c1nc(SCc1cccc([N+](=O)[O-])c1)n2C1O[C@H](COP(=O)(O)O)[C@@H](O)[C@H]1O (some centres not stated) | 4.33
21 | O=P(O)(O)OC[C@H]1OC(n2c(Sc3ccccc3)nc3c(O)ncnc32)[C@H](O)[C@@H]1O (some centres not stated) | 4.17
22 | Nc1ncnc2c1nc(SCc1ccc(Cl)cc1)n2C1O[C@H](COP(=O)(O)O)[C@@H](O)[C@H]1O (some centres not stated) | 4.28
23 | CC(C)(C)c1ccc(CSc2nc3c(N)ncnc3n2C2O[C@H](COP(=O)(O)O)[C@@H](O)[C@H]2O)cc1 (some centres not stated) | 3.89
24 | Nc1ncnc2c1nc(Sc1ccccc1)n2C1O[C@H](COP(=O)(O)O)[C@@H](O)[C@H]1O (some centres not stated) | 3.86
25 | Nc1ncnc2c1nc(SCc1ccccc1)n2C1O[C@H](COP(=O)(O)O)[C@@H](O)[C@H]1O (some centres not stated) | 3.91
26 | CC(C)(C)c1ccc(CSc2nc3c(=O)[nH]cnc3n2C2O[C@H](COP(=O)(O)O)[C@@H](O)[C@H]2O)cc1 (some centres not stated) | 3.89
27 | Nc1ncnc2c1nc(SCCCc1ccccc1)n2C1O[C@H](COP(=O)(O)O)[C@@H](O)[C@H]1O (some centres not stated) | 4.19
28 | Nc1ncnc2c1nc(SCc1ccc(F)cc1)n2C1O[C@H](COP(=O)(O)O)[C@@H](O)[C@H]1O (some centres not stated) | 4.13
29 | O=[N+]([O-])c1ccc(CSc2nc3c(O)ncnc3n2C2O[C@H](COP(=O)(O)O)[C@@H](O)[C@H]2O)cc1 (some centres not stated) | 4.59
30 | Nc1ncnc2c1nc(SCCc1ccc([N+](=O)[O-])cc1)n2C1O[C@H](COP(=O)(O)O)[C@@H](O)[C@H]1O (some centres not stated) | 4.17
31 | Nc1ncnc2c1nc(SCc1ccc([N+](=O)[O-])cc1)n2C1O[C@H](COP(=O)(O)O)[C@@H](O)[C@H]1O (some centres not stated) | 4.28
32 | O=c1[nH]cnc2c1nc(SCc1ccc(Cl)cc1)n2C1O[C@H](COP(=O)(O)O)[C@@H](O)[C@H]1O (some centres not stated) | 4.54
